From ChEMBL document CHEMBL4706706, “Structure-activity relationship and mechanistic studies for a series of cinnamyl hydroxamate histone deacetylase inhibitors” (Bioorg Med Chem, 2021)
Activity calls are given as the source filed them. The calls are words filed in the database; no cut-off is given here.

Key:
Jurkat [1] = assay: Cytotoxicity against human Jurkat cells assessed as reduction in cell proliferation at IC50 measured after 48 hrs by Ki-67 staining based fluorescence assay; format: functional
How it was run: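 Ki-67 stained per kit instructions; mean fluorescence intensity by flow cytometry, normalized to untreated cells; at least three independent experiments, ANOVA with Bonferroni post-test.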

Jurkat [2] = assay: Induction of apoptosis in human Jurkat cells assessed as viable cells at 0.5 times IC50 measured after 48 hrs by Annexin V-FITC/7AAD staining based flow cytometry (reference value: 85.2%); format: functional
HCT-116 = assay: Cytotoxicity against human HCT-116 cells assessed as reduction in cell viability measured after 72 hrs by MTT assay; format: functional, cell-based; settings: HCT-116, 72 h
MCF7 = assay: Cytotoxicity against human MCF7 cells assessed as reduction in cell viability measured after 72 hrs by MTT assay; format: functional, cell-based; settings: MCF7, 72 h
Jurkat [3] = assay: Cytotoxicity against human Jurkat cells assessed as reduction in cell viability measured after 72 hrs by MTT assay; format: functional, cell-based
NAMALVA [4] = assay: Cytotoxicity against human NAMALVA cells assessed as reduction in cell viability measured after 72 hrs by MTT assay; format: functional, cell-based
[5] = Cytotoxicity against human HS5 cells assessed as reduction in cell viability measured after 72 hrs by MTT assay; format: ADME, cell-based; settings: HS5, 72 h
[6] = Selectivity index, ratio of IC50 for human HS5 cells to IC50 for human Jurkat cells
[7] = Selectivity index, ratio of IC50 for human HS5 cells to IC50 for human NAMALVA cells
[8] = Selectivity ratio of IC50 for human HCT-116 cells to IC50 for human Jurkat cells; format: functional
[9] = Selectivity ratio of IC50 for human HCT-116 cells to IC50 for human NAMALVA cells; format: functional
Jurkat [10] = assay: Cytotoxicity against human Jurkat cells assessed as reduction in cell viability MTT assay; format: functional, cell-based; settings: time 24-72 hrs, TDE = time-dependent effect
How it was run: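 Jurkat cells (2 × 10^4/well) in RPMI with 10% FBS and 1% penicillin–streptomycin, exposed 24, 48 and 72 h to compound (0.0032–50 μM); 1% DMSO as negative control. MTT at 0.5 mg/mL final for 3 h, formazan dissolved in 0.1 N HCl/isopropanol. IC50 with 95% confidence intervals from sigmoidal nonlinear regression; mean ± SEM.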

Jurkat [11] = assay: Cytotoxicity against human Jurkat cells assessed as reduction in cell viability measured after 24 hrs MTT assay; format: functional, cell-based
Jurkat [12] = assay: Cytotoxicity against human Jurkat cells assessed as reduction in cell viability measured after 48 hrs MTT assay; format: functional, cell-based
Jurkat [13] = assay: Induction of apoptosis in human Jurkat cells assessed as early apoptotic cells at 0.5 times IC50 measured after 48 hrs by Annexin V-FITC/7AAD staining based flow cytometry (reference value: 6.05%); format: functional
Jurkat [14] = assay: Induction of apoptosis in human Jurkat cells assessed as late apoptotic cells at 0.5 times IC50 measured after 48 hrs by Annexin V-FITC/7AAD staining based flow cytometry (reference value: 6.77%); format: functional
Jurkat [15] = assay: Induction of apoptosis in human Jurkat cells assessed as necrotic cells at 0.5 times IC50 measured after 48 hrs by Annexin V-FITC/7AAD staining based flow cytometry (reference value: 0.23%); format: functional
NAMALVA [16] = assay: Induction of apoptosis in human NAMALVA cells assessed as viable cells at 0.5 times IC50 measured after 48 hrs by Annexin V-FITC/7AAD staining based flow cytometry (reference value: 90.4%); format: functional
NAMALVA [17] = assay: Induction of apoptosis in human NAMALVA cells assessed as early apoptotic cells at 0.5 times IC50 measured after 48 hrs by Annexin V-FITC/7AAD staining based flow cytometry (reference value: 5.07%); format: functional
NAMALVA [18] = assay: Induction of apoptosis in human NAMALVA cells assessed as late apoptotic cells at 0.5 times IC50 measured after 48 hrs by Annexin V-FITC/7AAD staining based flow cytometry (reference value: 3.52%); format: functional
NAMALVA [19] = assay: Induction of apoptosis in human NAMALVA cells assessed as necrotic cells at 0.5 times IC50 measured after 48 hrs by Annexin V-FITC/7AAD staining based flow cytometry (reference value: 1.05%); format: functional
[20] = biological target: T1, Protein deacetylase HDAC6 (Homo sapiens) (UniProt Q9UBN7); assay: Inhibition of HDAC6 in human Jurkat cells assessed as increase in acetylated alpha-tubulin expression at IC50 measured after 48 hrs by Western blot analysis; format: cell-based
T1 sequence (whole entry): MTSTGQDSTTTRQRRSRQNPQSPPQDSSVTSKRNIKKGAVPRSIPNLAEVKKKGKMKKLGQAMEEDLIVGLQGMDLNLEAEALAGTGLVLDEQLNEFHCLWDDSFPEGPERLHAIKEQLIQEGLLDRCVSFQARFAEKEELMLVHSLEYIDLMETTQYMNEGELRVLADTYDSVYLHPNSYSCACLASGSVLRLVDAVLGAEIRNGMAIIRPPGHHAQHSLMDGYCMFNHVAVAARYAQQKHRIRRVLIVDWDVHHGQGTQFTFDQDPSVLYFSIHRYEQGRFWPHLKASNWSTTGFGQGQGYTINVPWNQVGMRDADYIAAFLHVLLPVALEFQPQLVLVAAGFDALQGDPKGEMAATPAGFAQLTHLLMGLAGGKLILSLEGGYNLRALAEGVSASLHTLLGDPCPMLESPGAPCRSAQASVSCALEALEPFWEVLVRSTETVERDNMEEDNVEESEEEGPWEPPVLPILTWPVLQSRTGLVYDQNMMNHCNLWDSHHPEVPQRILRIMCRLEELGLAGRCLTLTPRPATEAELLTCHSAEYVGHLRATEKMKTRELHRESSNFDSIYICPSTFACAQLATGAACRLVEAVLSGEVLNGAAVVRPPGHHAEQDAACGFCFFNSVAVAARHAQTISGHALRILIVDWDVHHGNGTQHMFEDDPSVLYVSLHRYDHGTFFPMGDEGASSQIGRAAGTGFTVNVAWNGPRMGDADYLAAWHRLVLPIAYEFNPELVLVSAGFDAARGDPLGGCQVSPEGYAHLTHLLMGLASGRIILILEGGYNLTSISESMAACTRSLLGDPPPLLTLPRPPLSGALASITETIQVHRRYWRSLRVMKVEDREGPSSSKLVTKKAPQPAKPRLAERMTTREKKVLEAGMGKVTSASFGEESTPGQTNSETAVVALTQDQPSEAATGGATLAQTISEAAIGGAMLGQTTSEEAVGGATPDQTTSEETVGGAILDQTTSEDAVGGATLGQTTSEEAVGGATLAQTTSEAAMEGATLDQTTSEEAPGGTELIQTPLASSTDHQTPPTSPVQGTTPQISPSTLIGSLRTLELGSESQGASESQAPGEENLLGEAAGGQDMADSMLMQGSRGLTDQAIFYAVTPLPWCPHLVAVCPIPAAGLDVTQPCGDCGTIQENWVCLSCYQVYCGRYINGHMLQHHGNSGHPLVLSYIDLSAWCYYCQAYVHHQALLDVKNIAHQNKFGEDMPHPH

[21] = biological target: T1, Protein deacetylase HDAC6 (Homo sapiens); assay: Inhibition of HDAC6 in human NAMALVA cells assessed as increase in acetylated alpha-tubulin expression at IC50 measured after 48 hrs by Western blot analysis; format: cell-based
[22] = biological target: T2, Histone deacetylase (Homo sapiens) (UniProt Q13547+O15379+Q9UBN7+Q92769+Q9UQL6+Q8WUI4+Q9BY41+Q96DB2+P56524+Q9UKV0+Q969S8); assay: Inhibition of HDAC in human Jurkat cells assessed as increase in gammaH2AX expression at IC50 measured after 48 hrs by Western blot analysis; format: cell-based
[23] = biological target: T2, Histone deacetylase (Homo sapiens); assay: Inhibition of HDAC in human NAMALVA cells assessed as increase in gammaH2AX expression at IC50 measured after 48 hrs by Western blot analysis; format: cell-based
Jurkat [24] = assay: Effect on phosphoserine expression in human Jurkat cells at IC50 measured after 48 hrs by Western blot analysis; format: functional, cell-based
Jurkat [25] = assay: Effect on phosphotyrosine expression in human Jurkat cells at IC50 measured after 48 hrs by Western blot analysis; format: functional, cell-based
NAMALVA [26] = assay: Effect on phosphoserine expression in human NAMALVA cells at IC50 measured after 48 hrs by Western blot analysis; format: functional, cell-based
NAMALVA [27] = assay: Effect on phosphotyrosine expression in human NAMALVA cells at IC50 measured after 48 hrs by Western blot analysis; format: functional, cell-based

| SMILES | Activity (Jurkat [1]) | Activity (Jurkat [2]) | IC50 (HCT-116) | IC50 (MCF7) | IC50 (Jurkat [3]) | IC50 (NAMALVA [4]) | IC50 [5] | Ratio IC50 [6] | Ratio IC50 [7] | Ratio IC50 [8] | Ratio IC50 [9] | Activity (Jurkat [10]) | IC50 (Jurkat [11]) | IC50 (Jurkat [12]) | Activity (Jurkat [13]) | Activity (Jurkat [14]) | Activity (Jurkat [15]) | Activity (NAMALVA [16]) | Activity (NAMALVA [17]) | Activity (NAMALVA [18]) | further results |
| --- | --- | --- | --- | --- | --- | --- | --- | --- | --- | --- | --- | --- | --- | --- | --- | --- | --- | --- | --- | --- | --- |
| COc1ccc(NC(=O)Nc2ccc(/C=C/C(=O)NO)cc2)cc1 | Active | 82.2% | 11.9 µM | > 50 µM | 0.11 µM | 0.46 µM | 3 µM | 27 | 7 | 108 | 26 | Tde | 1.8 µM | 0.7 µM | 9.66% | 7.77% | 0.39% | 82.9% | 10.2% | 5.42% | Activity (NAMALVA [19]): 1.46%; inhibition [20]: Active; inhibition [21]: Active; inhibition [22]: Active; inhibition [23]: Active; inhibition (Jurkat [24]): inactive; inhibition (Jurkat [25]): inactive; inhibition (NAMALVA [26]): inactive; inhibition (NAMALVA [27]): inactive |
| O=C(/C=C/c1ccc(NC(=O)Nc2ccc([N+](=O)[O-])cc2)cc1)NO | Active | 87.1% | 12.6 µM | > 50 µM | 0.09 µM | 0.58 µM | 3 µM | 33 | 5 | 140 | 22 | Tde | 2.7 µM | 0.7 µM | 5.74% | 7.03% | 0.18% | 82.8% | 10.1% | 5.89% | Activity (NAMALVA [19]): 1.2%; inhibition [20]: Active; inhibition [21]: Active; inhibition [22]: Active; inhibition [23]: Active; inhibition (Jurkat [24]): inactive; inhibition (Jurkat [25]): inactive; inhibition (NAMALVA [26]): inactive; inhibition (NAMALVA [27]): inactive |
| O=C(Nc1ccccc1)Nc1ccc(C(=O)NO)cc1 | – | – | 14.7 µM | > 50 µM | 2.5 µM | 0.53 µM | – | – | – | – | – | – | – | – | – | – | – | – | – | – | – |
| O=C(CCc1ccc(NC(=O)Nc2ccc([N+](=O)[O-])cc2)cc1)NO | – | – | 6.37 µM | > 50 µM | 0.81 µM | 2.5 µM | – | – | – | – | – | – | – | – | – | – | – | – | – | – | – |
| COc1cccc2c1C(=O)c1c(O)c3c(c(O)c1C2=O)C[C@@](O)(C(=O)CO)C[C@@H]3O[C@H]1C[C@H](N)[C@H](O)[C@H](C)O1 [DOXORUBICIN] | – | – | – | 1.9 µM | 0.05 µM | 0.09 µM | 0.15 µM | – | – | – | – | – | 0.7 µM | 0.2 µM | – | – | – | – | – | – | – |
| COc1ccc(NC(=O)Nc2ccc(C(=O)NO)cc2)cc1 | – | – | 22.3 µM | > 50 µM | 8.03 µM | 4.79 µM | – | – | – | – | – | – | – | – | – | – | – | – | – | – | – |
